{
  "source": "paper PMC8201661",
  "about": "(Cell chemical biology, 2020)",
  "key": {"[1]": {"tested_on": "RPMI 8226", "conditions": "cited from earlier work"}, "[2]": {"tested_on": "MM1.R cells", "assay": "Cell toxicity, WST-1 assay, MM1.R", "type": "cell-based", "conditions": "Homo sapiens, MM.1R, 48 h, read-out: EC50 cytotoxicity, MM1.R", "outline": "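MM1.R cells grown in RPMI-1640 with 10% FBS, non-essential amino acids and penicillin/streptomycin at 37 °C, 5% CO2. Cells exposed to a range of test-compound concentrations for 24 h or 48 h. Viability read by WST-1 per manufacturer's protocol as values relative to control, n = 3. EC50 fitted from concentration–response.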"}, "[3]": {"tested_on": "20S proteasome subunits PSMB5, PSMB10, PSMA5, PSMB1, and PSMB2", "assay": "In situ competitive LC-MS/MS pull-down with probe 20", "type": "cell-based, human", "conditions": "RPMI 8226 cells, 100 nM 1 for 6 hours, then 10 μM 20; LFQ, n = 6", "outline": "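RPMI 8226 cells grown to confluence, then given fresh medium with 100 nM test compound (1000x DMSO stock) or DMSO for 6 h. Washed cells were sonicated in PBS. Lysate (2.32 mg/mL) got 10 μM alkyne probe, 1 h r.t. CuAAC used 30 μM biotin azide, 1 mM TCEP, 100 μM TBTA and 1 mM CuSO4 (1 h), then streptavidin enrichment and on-bead TCEP/iodoacetamide treatment. Trypsin digest, LC-MS/MS, LFQ ratios; n = 6 (3 biological × 2 technical).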"}, "[4]": {"tested_on": "RPMI 8226 cells", "assay": "Cell toxicity, WST-1 assay, RPMI 8226", "type": "cell-based", "conditions": "Homo sapiens, RPMI-8226, 48 h, read-out: EC50 cytotoxicity, RPMI 8226"}, "[5]": {"tested_on": "RPMI 8226 cells", "assay": "Western blot for mono-/poly-Ub and PARP-1", "type": "cell-based, human", "conditions": "RPMI 8226 cells treated with various concentrations for 6 h", "outline": "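RPMI 8226 cells (1,000,000/well) given a range of test-compound concentrations (1000x DMSO stock) or DMSO for 6 h. Lysis in RIPA with protease inhibitors (5 min, ice), then sonication and clearing at 17000 x g. Protein by BCA. After SDS-PAGE and PVDF wet transfer, membranes blocked in 5% milk/TBST and probed for PARP-1 (1:1,000 in 5% BSA/TBST), mono/poly-ubiquitin and α-tubulin as loading control.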"}, "[6]": {"tested_on": "MM1.R", "conditions": "read-out: Previously reported cytotoxicity, MM1.R; ref Hideshima et al., 2001; cited from earlier work"}},
  "data": [
    {"smiles": "CC(C)C[C@H](NC(=O)[C@H](CCc1ccccc1)NC(=O)CN1CCOCC1)C(=O)N[C@@H](Cc1ccccc1)C(=O)N[C@@H](CC(C)C)C(=O)[C@@]1(C)CO1", "note": "[carfilzomib]", "values": [
      {"measurement": "EC50", "setting": "[1]", "value": 5, "unit": "nM"}
    ]},
    {"smiles": "CC(C)CCCCC/C=C/C=C/C(=O)N[C@H](C(=O)N[C@H]1C[C@@H](O)CCNC(=O)/C=C/[C@H](C)NC1=O)[C@@H](C)O", "note": "[Compound 1, (2E,4E)-N-((2S,3R)-3-hydroxy-1-(((5S,8S,10S,E)-10-hydroxy-5-methyl-2,7-dioxo-1,6-diazacyclododec-3-en-8-yl)amino)-1-oxobutan-2-yl)-11-methyldodeca-2,4-dienamide]", "values": [
      {"measurement": "EC50", "setting": "[2]", "value": 23, "unit": "nM"},
      {"measurement": "Competition of 20-enriched PSMB5, PSMB10, PSMA5, PSMB1 and PSMB2", "setting": "[3]", "value": "> 50", "unit": "%"},
      {"measurement": "EC50", "setting": "[4]", "value": 31, "unit": "nM"},
      {"measurement": "PARP-1 Western blot (apoptosis marker)", "setting": "[5]", "value": "PARP-1 cleavage"},
      {"measurement": "Ubiquitinated proteins (mono-/poly-ubiquitin Western blot)", "setting": "[5]", "value": "concentration-dependent increase in ubiquitinated proteins"}
    ]},
    {"smiles": "CC(C)C[C@H](NC(=O)[C@H](Cc1ccccc1)NC(=O)c1cnccn1)B(O)O", "note": "[bortezomib]", "values": [
      {"measurement": "EC50", "setting": "[6]", "value": 3, "unit": "nM"}
    ]}
  ]
}
